# Compound activity: PubChem BioAssay, several laboratories
# Diaphorase act – activates diaphorase or chemically reduces, flagging diaphorase assay artifacts; Diaphorase/resazurin coupled assay, resorufin fluorescence, 16 min; hits give high values; 1 = vehicle wells, 0 = NADH-free wells; activation factor at 20 µM; 190,000 tested, 0.005% active;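 active means diaphorase activity raised at least twofold by the compound at 20 µM; inactive means activation factor below 2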
#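 Material: purified diaphorase enzyme from Clostridium kluyveri; Also added: 0.114 mM NADH and 0.1 mM resazurin, final amounts; Doses: single compound dose of 20 µM, 1% DMSO final; Times: 16 min enzyme reaction, ambient temperature; Detection: resorufin fluorescence, excitation 544 nm, emission 590 nm; Measure: increased resorufin signal from activators or reducing compounds.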
# WT yeast gro inh – growth inhibition of WT yeast, mitochondrial fusion screen. mitochondrial fusion phenotypic screen, WT strain. AID 1362. inhibition, % at 10 µM. 190,000 tested, 2.1% active; in the data active means inhibition above about 58%; tested in S. cerevisiae
# Diaphorase inh – diaphorase inhibition or chemical oxidation counter-screen; diaphorase resazurin-to-resorufin fluorescence, NADH, 16 min; bacterial (C. kluyveri) enzyme, not human; AID 1217; inhibition, % at 20 µM; 190,000 tested, 0.69% active;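 active means primary screen inhibition at 20 µM above a set limit, cut at about 50% in these data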;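 further: plate controls were DMSO with full reaction for no effect and wells lacking NADH for full effect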
#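 Assay system: diaphorase enzyme from Clostridium kluyveri. Quantity: enzyme working solution with 0.14 U/mL diaphorase. Schedule: reaction incubation of 16 min at room temperature. Technique: resorufin fluorescence, excitation 544 nm, emission 590 nm. Controls: No-NADH positive control and DMSO neutral control.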
# ROMK primary – human ROMK K+ channel modulation, primary screen; Tet-inducible ROMK, thallium flux fluorescence; actives lie on both sides; 130,000 tested, 2% active; P48048; B-score at 10 µM;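 active means signal ratio slope over the read window, or its plate-corrected B-score, at least 3 SD from the plate mean, either direction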;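 further: B-score of the F/F0 ratio slope over 7 to 12 s after thallium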
# L major viab – inhibitors of Leishmania major promastigote growth | AID 1063 | Leishmania major promastigotes, resazurin fluorescence viability | inhibition, % at 10 µM | 200,000 tested, 9% active; in the data active means inhibition above about 50%;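 further: promastigotes grown with compound for 44 hours at 28 °C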
# Cl transport mod – KCC2 (human) Cl- transport modulation; KCC2 cells, thallium flux FluoZin-2 fluorescence; B-score of Tl+ flux slope (higher = more flux/activation; lower = inhibition) at 10 µM; 190,000 tested, 2.2% active; AID 1456;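 active means thallium flux slope and its plate-corrected score both differing from the plate sample mean at a set confidence after two filtering rounds, in either direction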;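 further: slope of fluorescence scaled to starting intensity during 10 to 20 s after thallium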
# The depositor's hits bear a star; x = no result shown. The list is not random: actives were taken first. Their share in the collection is about 12%.
SMILES,Diaphorase act,WT yeast gro inh,Diaphorase inh,ROMK primary,L major viab,Cl transport mod
COc1ccc(Cc2noc(CN3CCCN(Cc4ccc(F)cc4)CC3)n2)cc1OC,x,12.8,x,-0.425,77.2*,0.0167
NC(=O)CC1C(=O)N(c2ccc(F)cc2)C(=O)N1NC(=O)CCc1ccccc1 (stereo not drawn),0.9,-9.0,7.2,1.06,2.6,-0.789
COc1cc(C(=O)Nc2ccc3c(c2)OCO3)ccc1OCc1c(C)noc1C,0.9,21.6,6.6,0.00595,9.9,-0.0474
COc1cc(NC(=O)c2ccc(OC)c([N+](=O)[O-])c2)ccc1NC(=O)c1cccs1,0.8,3.8,15.0,x,84.3*,1.34
COc1ccc(/C=C/C(=O)NCCCc2ccccc2)cc1,0.8,-0.2,18.1,x,-6.1,-2.37
CC(C)CC(=O)NC(c1ccccc1Cl)c1c(O)ccc2ccccc12 (stereo not drawn),0.9,-14.2,11.1,x,100.3*,0
Cc1sc2ncnc(SCC(=O)NC(C)C(C)C)c2c1C (stereo not drawn),0.8,6.0,18.4,1.42,11.1,1.66
C/C(N)=C(/C#N)C(=O)COC(=O)c1ccccc1C(=O)c1ccc(C)cc1,0.8,-24.2,16.3,-0.66,3.3,0.24
CCC(C(=O)OCC(=O)Nc1ccc(Cl)c(S(=O)(=O)N(C)C)c1)c1ccccc1 (stereo not drawn),0.7,18.0,27.4,x,61.5*,-0.851
Nc1ccc2oc(-c3ccccc3Cl)cc(=O)c2c1O,1,6.4,4.7,0.183,3.4,-2
CC(C)Cn1c(N)c(C(=O)COC(=O)c2cc(C3CC3)nc3ccccc23)c(=O)n(C)c1=O,0.7,33.9,25.3,0.542,57.3*,-1.15
Cc1cccc(OCCSc2nc3c([nH]2)c(=N)ncn3Cc2ccccc2)c1,0.9,4.9,8.9,x,3.7,-0.0273
Cc1ccc(C(=O)Nc2cccc([N+](=O)[O-])c2)cc1S(=O)(=O)Nc1cccc(C(=O)O)c1,0.9,2.5,8.4,1.67,-6.9,-0.571
N=c1n(CCN2CCOCC2)c2ccccc2n1CC(O)COc1ccccc1 (stereo not drawn),0.9,2.5,8.9,-0.821,13.8,0.453
COc1ccc(NC(=S)NC2CC3CCC(C2)N3Cc2ccco2)cc1 (stereo not drawn),1.1,-12.7,-11.3,-1.91,42.5,1.04
Nc1nc(C(F)(F)F)cc(=O)n1N,0.9,-3.6,10.1,0.104,5.6,0.34
Cc1ccc2[nH]c(=O)c3cc(C(=O)NCCN4CCN(C)CC4)sc3c2c1,0.7,-2.3,29.7,x,6.7,-0.055
CCOC(=O)c1cnc2ccc(OCC)cc2c1NCc1ccccc1,1,86.5*,0.0,0.115,98.0*,0
CCOC(=O)CC(=O)CSc1nc2c(sc(=S)n2-c2ccc(OCC)cc2)c(=O)[nH]1,0.4,9.8,59.5*,-1.62,-4.8,-2.44
O=C(NCc1ccc2c(c1)OCO2)c1ccc(-c2ccc(Cl)cc2)o1,0.7,68.5*,29.0,-0.904,-5.7,-0.248
COC(=O)CSc1nc(SCc2ccc(C)cc2)nc2c1CCCC2,0.9,70.0*,7.4,x,-7.8,x
O=C(NC1CCCCC1)Oc1cccc2ccccc12,0.7,-0.6,27.9,x,-0.8,-0.332
CC(Oc1ccccc1)c1ccnc2nc(N3CCOCC3)nn12 (stereo not drawn),0.9,5.0,6.7,-0.168,16.3,0.00728
C=CCNC(=S)N(CC)c1cccc2ccccc12,0.9,61.7*,13.5,-0.369,5.7,-0.586
Cc1cc(C(=O)N/N=C/c2cc(Br)ccc2OC(=O)c2ccccc2Cl)n[nH]1,1,-3.0,-0.1,-0.228,98.3*,-0.108
SMILES,Diaphorase act,WT yeast gro inh,Diaphorase inh,ROMK primary,L major viab,Cl transport mod
CCN=C1S/C(=C\c2ccc(OC)c(OCC)c2)C(=O)N1CC,0.9,11.1,9.9,1.54,69.6*,1.46
Cc1ccc2nc(Cl)c3cc(C(=O)NCCCN4CCCC4)sc3c2c1,1.3,2.6,-28.0,x,100.7*,0.641
NC(=S)N/N=C/c1ccc(-c2ccccc2)o1,0.8,-45.4,17.5,-0.414,10.1,1.69
Nc1nc(-c2cccc(NS(=O)(=O)c3ccccc3)c2)cs1,1,3.6,3.2,x,59.1*,0.82
S=c1nc(-c2ccccc2Cl)[nH][nH]1,0.8,-1.5,24.7,x,-6.2,x
Cc1ccc(CNC(=O)C2CCN(S(=O)(=O)N3CCC4(CC3)OCCO4)CC2)cc1,0.8,-0.2,16.3,-0.252,-3.8,-0.186
COc1cc2c(cc1OC)N1C(=O)CC(OCC(=O)O)C3C4CC5(CCN5C(=O)C4=O)C2C31 (stereo not drawn),x,5.2,x,0.545,-4.5,0.121
COC(=O)C1=C(C)N(c2ccccc2)/C(=C/c2cccs2)C1=O,0.9,1.9,14.0,x,51.5*,x
c1ccc(Cn2cnc3ccccc32)cc1,0.9,-8.1,13.1,x,11.3,x
CCN(CC)S(=O)(=O)c1ccc(N2CCOCC2)c(NS(=O)(=O)c2cc(C(C)(C)C)ccc2C)c1,0.8,-7.2,22.3,-1.38,93.4*,-0.284
O=C(COC(=O)/C=C/c1nc2ccccc2s1)Nc1cccc(Cl)c1Cl,1,7.2,3.9,-0.00904,58.8*,-1.4
N#C/C=C1/NC(=O)c2ccccc2S1,0.7,-21.2,25.3,0.719,17.0,18.9*
CC(C)=CC1C=C(C)C(C)C2C(=O)NNC(=O)C12 (stereo not drawn),0.9,-8.1,5.2,1.21,-2.4,-1
COc1ccc(-c2nnc(Nc3nc4c(OC)cccc4s3)o2)cc1,1.2,26.1,-24.8,x,79.2*,9.51*
c1csc(-c2csc3nc(CN4CCOCC4)nc(NCc4ccc5c(c4)OCO5)c23)c1,0.8,63.7*,25.0,x,32.8,-2.54
OCCNCCCCSc1ccc(Cl)cc1,1,16.1,0.5,-0.506,95.8*,0.0884
CC(=O)c1cccc(CN2CCN(C3CCCC3)C(CCO)C2)c1 (stereo not drawn),0.9,-3.0,11.9,-0.202,44.9,0.294
CCN1C(=O)/C(=C2/C(=O)N3c4c(cc(OC(C)=O)cc42)C(C)=CC3(C)C)SC1=S,0.9,11.8,8.2,-0.812,78.5*,-0.113
Cc1cc(Br)ccc1S(=O)(=O)n1ccnc1C,1,-2.4,2.4,-0.182,84.1*,-1.03
CCOC(=O)c1ccccc1NC(=O)CN(c1ccccc1)S(=O)(=O)N(C)C,0.9,11.1,13.6,-1.03,15.4,-1.83
COc1ccc2nc(NC(=O)CSc3nc(C)cc(C)n3)sc2c1,0.9,9.6,14.4,-0.806,51.1*,-0.673
COc1cccc(C(=O)COC(=O)c2ccc(NC(C)=O)cc2)c1,0.9,-4.0,10.0,x,80.6*,-0.00207
O=C(CSc1ccc2nnc(-c3ccc(F)cc3)n2n1)NCC1CCCO1 (stereo not drawn),0.8,8.4,16.3,0.949,1.7,-0.768
CC1CC(C)(C)NC(=S)N1CCCC(=O)NCc1ccccc1 (stereo not drawn),0.9,-7.4,11.1,0.434,7.3,0.502
